Measured values pooled from the literature.
Each line is one published result; the experiments were not run side by side.

CC(C)CN(C[C@@H](O)[C@H](Cc1ccccc1)NC(=O)O[C@H]1CO[C@H]2OCC[C@H]21)S(=O)(=O)c1ccc(N)cc1
concentration (BALB/c mouse, plasma; intravenous, 25 mg/kg, 12 h): 31.4 ng/mL

CC(C)(Nc1nc(-c2ccccn2)nc2ccccc12)c1ccccn1
concentration (female BALB/c mouse, plasma; intravenous, 1 mg/kg, 4.98 min): 1460 ng/mL

O=c1nc(N2CCN(CC3CCCCC3)CC2)sc2c([N+](=O)[O-])cc(C(F)(F)F)cc12
concentration (CD-1 mouse, plasma; intravenous, 10 mg/kg, 4 h): 139 ng/mL

COc1cccc(/C=C/c2ccc(O)cc2)c1
chromatographic logP (HPLC): > 3.14

O=C(O)C1CCN(c2ncc(-c3ccc4c(c3)OCCCO4)s2)CC1
concentration (male Swiss mouse, plasma; oral, 30 mg/kg, 1 h, single dose): 7580 ng/mL

O=C1NN=C(N=Cc2ccc(O)c(O)c2)C1=NNn1c(-c2ccccc2)nc2ccccc2c1=O
logP: 3.38

N#CN1C[C@H](n2nc(-c3ccc(Oc4ccc(Cl)cn4)cc3)c(C(N)=O)c2N)CCC12CC2
MRT (human, plasma; oral, 600 mg, fed): 33 h

CCc1ccc(Cc2cc([C@@H]3O[C@H](CO)[C@@H](O)[C@H](O)[C@H]3O)cc3c2CCC3)cc1
half-life (male C57BL/6 mouse, plasma; oral, 0.3 mg/kg): 3.1 h

CC(C)Oc1cccc(-c2cnc(N3CCC(C(N)=O)CC3)s2)c1
concentration (male Swiss mouse, plasma; oral, 30 mg/kg, 2 h, single dose): 206 ng/mL

c1cnc2ccc(Nc3nc(NC4CC4)c4nc[nH]c4n3)cc2c1
MRT(0-t) (human, plasma; oral, 800 mg/m², patients): 9.6 h

O=C1NN=C(N=Cc2ccccc2O)C1=NNn1c(-c2ccccc2)nc2ccccc2c1=O
logP: 3.68

COc1cc(O)cc(/C=C/c2ccccc2)c1
chromatographic logP (HPLC): > 3.14

CC(C)(O)c1ccccc1-c1ccc2[nH]c(/C=C/c3ccc(C(F)(F)F)cc3)nc2c1
MRT (male human, plasma; oral, 50 mg, single dose, fasted, healthy volunteers): 99.5 h

CC(C)(C)c1ccc(O)c(CN(Cc2cc(C(C)(C)C)ccc2O)C2CCC(NC(N)=O)CC2)c1 (centres unmarked)
half-life (male C57BL/6 mouse, plasma; intraperitoneal, 10 mg/kg, single dose): 2.49 h
